Measured values from publication PMC7660780 (Journal of the American Heart Association: Cardiovascular …, 2020).
Values after ≈ are worked out from the molar mass of the structure shown. Values joined by “and” are separate entries in the source; they are usually repeats but may differ in a detail not shown here. Equal entries are not always repeated. “Also recorded” adds a separate entry of the source.

Key:
Assay type in all cases: in vivo, human
[1] = system: ADP‐induced platelet aggregation (20 μmol/L); assay: Ex vivo inhibition of ADP-induced platelet aggregation; conditions: healthy volunteers
Summary of the method: (§1)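 Each participant got a single SC deltoid dose. Blood was drawn at baseline and at set times to 24 h into PPACK (100 μmol/L final). PRP was spun at 600 g or 300 g for 5 min at RT, and PPP at 2000 g for 9 min. High PRP counts were lowered with PPP. Turbidometric aggregation used 20 μmol/L ADP. IPA is the % fall in primary slope (≥15 s, 0.5 s sampling) versus the baseline sample, reported as mean±SD.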

[2] = system: ADP‐induced platelet aggregation (20 μmol/L); assay: Ex vivo inhibition of ADP-induced platelet aggregation; conditions: for IPA Mean (SD): 15 min post-dose; for IPA of the 1 participant who did not achieve the BED: 0.075 mg/kg SC dose escalation
[3] = system: ADP‐induced platelet aggregation (20 μmol/L)
Summary of the method: as §1

[4] = RUC‐4 whole blood levels by LC-MS/MS; conditions: dose‐expansion group 0.075 mg/kg SC
[5] = Population pharmacokinetic model
[6] = system: ADP‐induced platelet aggregation (20 μmol/L); assay: Population pharmacodynamic model; conditions: for IC50: value ± spread as printed in pharmacokinetic data section
[7] = Safety measures in healthy volunteers; conditions: HVs
Summary of the method: (§2)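 The trial was double-blind, placebo-controlled and dose-escalating. In each cohort, 2 sentinels were dosed, then 5 more were randomized 4:1 to drug or placebo. Each received a single weight-based SC deltoid injection of 0.18–0.52 mL, followed by 15 min gentle pressure. Injection site checks, platelet counts, laboratory tests and clinical assessments ran at set times through 24 h and at 7 days. Adverse events were graded by CTCAE.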

[8] = Safety measures in patients with stable CAD receiving aspirin; conditions: stable CAD on aspirin
Summary of the method: as §2

[9] = Safety and tolerability, summary statements over the whole study
Summary of the method: as §2

[10] = stable CAD on aspirin, 0.075 mg/kg SC, dose escalation
[11] = 0.075 mg/kg SC, HVs and patients with stable CAD taking aspirin
[12] = dose escalation 0.04 mg/kg (n=2)
[13] = dose escalation 0.05 mg/kg (n=6)
[14] = dose escalation 0.075 mg/kg (n=6)
[15] = dose expansion 0.075 mg/kg (n=12)

NCC(=O)Nc1cncc(-c2nn3c(=O)cc(N4CCNCC4)nc3s2)c1 [RUC‐4]
IPA mean±SD ([1]; 0.05 mg/kg SC (n=6), 15 minutes): 71.8%±15.0%
return of IPA toward baseline ([1]; 0.075 mg/kg SC): ≤ 4 h
IPA mean±SD ([1]; 0.075 mg/kg SC (n=6), 15 minutes, 0.075 mg/kg): 84.7%±16.7% and 84.7%
IPA median ([1]; 0.075 mg/kg SC, 15 minutes): 88.0%
IPA of the individual participants not achieving the BED ([1]; 0.075 mg/kg SC, 15 minutes, 0.075 mg/kg): 76.5% and 55.8%
IPA of the individual participants not achieving the BED ([1]; 0.075 mg/kg SC, 30 minutes postdose, 0.075 mg/kg): 68.6% and 73.1%
IPA of the one CAD participant with much higher whole blood levels ([2]; dose‐expansion group 0.075 mg/kg SC, 5, 15, 30, and 60 minutes time points): 100%
IPA Mean (SD) ([2]; stable CAD on aspirin, 0.04 mg/kg SC, 0.04 mg/kg): 53.6%±17.0%
IPA Mean (SD) ([2]; stable CAD on aspirin, 0.05 mg/kg SC, 0.05 mg/kg): 76.9%±10.6%
IPA of the 1 participant who did not achieve the BED ([2]; stable CAD on aspirin, 15 minutes): 65.4%
IPA of the 1 participant who did not achieve the BED ([2]; stable CAD on aspirin, 30 minutes): 86.5%
participants achieving the BED [2, 10]: 5 of 6
return of IPA toward baseline [2, 10]: ≤ 4 h
participants achieving the BED ([2]; stable CAD on aspirin, 0.075 mg/kg SC, dose expansion, additional participants): 6 of the 12
IPA mean±SD ([2]; stable CAD on aspirin, 0.075 mg/kg SC, high‐weight group, 15 minutes): 88.0%±14.4%
IPA mean±SD ([2]; stable CAD on aspirin, 0.075 mg/kg SC, high‐weight group, 30 minutes): 85.4%±21.0
IPA mean±SD ([2]; stable CAD on aspirin, 0.075 mg/kg SC, low‐weight group, 15 minutes): 63.2%±21.4%
IPA mean±SD ([2]; stable CAD on aspirin, 0.075 mg/kg SC, low‐weight group, 30 minutes): 67.8%±14.7%
platelet inhibition (high‐grade) [3, 11]: > 80%
time to onset of high-grade platelet inhibition [3, 11]: < 15 min
time within which platelet inhibition largely resolved [3, 11]: ≤ 2 h
time to peak of blood drug levels and platelet inhibition ([3]; subcutaneous administration): ≤ 15 min
time to onset of high-grade inhibition of platelet aggregation ([3]; subcutaneous, 20 μmol/L of ADP): < 15 min
time to return of IPA toward baseline ([3]; subcutaneous, 20 μmol/L of ADP): ≤ 2 h
inhibition of platelet aggregation (high‐grade) ([3]; subcutaneous, 20 μmol/L of ADP, across the study populations): > 80%
whole blood level of RUC‐4, group mean excluding the outlying participant ([4]; 5 minutes): 26.8 ± 26.5 ng/mL
whole blood level of RUC‐4, one CAD participant with much higher levels ([4]; 5 minutes): 384 ng/mL
whole blood level of RUC‐4, group mean excluding the outlying participant ([4]; 15 minutes): 74.3 ± 38.6 ng/mL
whole blood level of RUC‐4, one CAD participant with much higher levels ([4]; 15 minutes): > 500 ng/mL
whole blood level of RUC‐4, group mean excluding the outlying participant ([4]; 30 minutes): 71.3 ± 30.5 ng/mL
whole blood level of RUC‐4, one CAD participant with much higher levels ([4]; 30 minutes): 307 ng/mL
whole blood level of RUC‐4, group mean excluding the outlying participant ([4]; 60 minutes): 40.3 ± 7.3 ng/mL
whole blood level of RUC‐4, one CAD participant with much higher levels ([4]; 60 minutes): 131 ng/mL
Vp/F (apparent peripheral volume of distribution), geometric mean ([5]; SC, All Subjects): 221 L
effect of aspirin on RUC‐4 pharmacokinetics or pharmacodynamics ([5]; pharmacokinetic and pharmacodynamic models, covariate aspirin): did not significantly affect
IC50, geometric mean ([6]; cohort with aspirin): 0.0338 mg/L (≈ 0.0875 µM)
IC50, geometric mean ([6]; cohort without aspirin): 0.0342 mg/L (≈ 0.0885 µM)
gamma (coefficient) ([6]; sigmoidal Emax model): 1.31
IC50 ([6]; with aspirin): 0.0347 ± 0.0079 mg/L (≈ 0.0898 µM)
IC50 ([6]; without aspirin): 0.0348 ± 0.0067 mg/L (≈ 0.0901 µM)
No. of TESAEs ([7]; 0.05 mg/kg (n=6)): 0
Patients reporting a TEAE of bruising at the injection site ([7]; 0.05 mg/kg (n=6)): 0 (0.0) n (%)
Patients reporting a non‐AE bruising at the injection site event ([7]; 0.05 mg/kg (n=6)): 2 (33.3) n (%)
Patients reporting at least 1 bleeding AE ([7]; 0.05 mg/kg (n=6)): 0 (0.0) n (%)
Patients reporting at least 1 injection site reaction adverse event ([7]; 0.05 mg/kg (n=6)): 0 (0.0) n (%)
Patients reporting at least 1 related TEAE with CTCAE grade ≥3 ([7]; 0.05 mg/kg (n=6)): 0 (0.0) n (%)
non‐AE bruising at the injection site, Grade 1 ([7]; 0.05 mg/kg (n=6)): 2 (33.3) n (%)
non‐AE bruising at the injection site, Grade 2 ([7]; 0.05 mg/kg (n=6)): 0 (0.0) n (%)
No. of TESAEs ([7]; 0.075 mg/kg (n=6)): 0
Patients reporting a TEAE of bruising at the injection site ([7]; 0.075 mg/kg (n=6)): 0 (0.0) n (%)
Patients reporting a non‐AE bruising at the injection site event ([7]; 0.075 mg/kg (n=6)): 0 (0.0) n (%)
Patients reporting at least 1 bleeding AE ([7]; 0.075 mg/kg (n=6)): 0 (0.0) n (%)
Patients reporting at least 1 injection site reaction adverse event ([7]; 0.075 mg/kg (n=6)): 0 (0.0) n (%)
Patients reporting at least 1 related TEAE with CTCAE grade ≥3 ([7]; 0.075 mg/kg (n=6)): 0 (0.0) n (%)
non‐AE bruising at the injection site, Grade 1 ([7]; 0.075 mg/kg (n=6)): 0 (0.0) n (%)
non‐AE bruising at the injection site, Grade 2 ([7]; 0.075 mg/kg (n=6)): 0 (0.0) n (%)
No. of TESAEs [8, 12]: 0
Patients reporting a TEAE of bruising at the injection site [8, 12]: 0 (0.0) n (%)
Patients reporting a non‐AE bruising at the injection site event [8, 12]: 0 (0.0) n (%)
Patients reporting at least 1 bleeding AE [8, 12]: 0 (0.0) n (%)
Patients reporting at least 1 injection site reaction AE [8, 12]: 0 (0.0) n (%)
Patients reporting at least 1 related TEAE with CTCAE grade ≥3 [8, 12]: 0 (0.0) n (%)
non‐AE bruising at the injection site, Grade 1 [8, 12]: 0 (0.0) n (%)
non‐AE bruising at the injection site, Grade 2 [8, 12]: 0 (0.0) n (%)
No. of TESAEs [8, 13]: 0
Patients reporting a TEAE of bruising at the injection site [8, 13]: 0 (0.0) n (%)
Patients reporting a non‐AE bruising at the injection site event [8, 13]: 2 (33.3) n (%)
Patients reporting at least 1 bleeding AE [8, 13]: 0 (0.0) n (%)
Patients reporting at least 1 injection site reaction AE [8, 13]: 0 (0.0) n (%)
Patients reporting at least 1 related TEAE with CTCAE grade ≥3 [8, 13]: 0 (0.0) n (%)
non‐AE bruising at the injection site, Grade 1 [8, 13]: 2 (33.3) n (%)
non‐AE bruising at the injection site, Grade 2 [8, 13]: 0 (0.0) n (%)
No. of TESAEs [8, 14]: 0
Patients reporting a TEAE of bruising at the injection site [8, 14]: 0 (0.0) n (%)
Patients reporting a non‐AE bruising at the injection site event [8, 14]: 4 (66.7) n (%)
Patients reporting at least 1 bleeding AE [8, 14]: 0 (0.0) n (%)
Patients reporting at least 1 injection site reaction AE [8, 14]: 0 (0.0) n (%)
Patients reporting at least 1 related TEAE with CTCAE grade ≥3 [8, 14]: 0 (0.0) n (%)
non‐AE bruising at the injection site, Grade 1 [8, 14]: 4 (66.7) n (%)
non‐AE bruising at the injection site, Grade 2 [8, 14]: 0 (0.0) n (%)
No. of TESAEs [8, 15]: 0
Patients reporting a TEAE of bruising at the injection site [8, 15]: 0 (0.0) n (%)
Patients reporting a non‐AE bruising at the injection site event [8, 15]: 5 (41.7) n (%)
Patients reporting at least 1 bleeding AE [8, 15]: 0 (0.0) n (%)
Patients reporting at least 1 injection site reaction AE [8, 15]: 0 (0.0) n (%)
Patients reporting at least 1 related TEAE with CTCAE grade ≥3 [8, 15]: 0 (0.0) n (%)
non‐AE bruising at the injection site, Grade 1 [8, 15]: 5 (41.7) n (%)
non‐AE bruising at the injection site, Grade 2 [8, 15]: 0 (0.0) n (%)
No. of TESAEs ([8]; total RUC‐4 0.075 mg/kg (n=18)): 0
Patients reporting a TEAE of bruising at the injection site ([8]; total RUC‐4 0.075 mg/kg (n=18)): 0 (0.0) n (%)
Patients reporting a non‐AE bruising at the injection site event ([8]; total RUC‐4 0.075 mg/kg (n=18)): 9 (50.0) n (%)
Patients reporting at least 1 bleeding AE ([8]; total RUC‐4 0.075 mg/kg (n=18)): 0 (0.0) n (%)
Patients reporting at least 1 injection site reaction AE ([8]; total RUC‐4 0.075 mg/kg (n=18)): 0 (0.0) n (%)
Patients reporting at least 1 related TEAE with CTCAE grade ≥3 ([8]; total RUC‐4 0.075 mg/kg (n=18)): 0 (0.0) n (%)
non‐AE bruising at the injection site, Grade 1 ([8]; total RUC‐4 0.075 mg/kg (n=18)): 9 (50.0) n (%)
non‐AE bruising at the injection site, Grade 2 ([8]; total RUC‐4 0.075 mg/kg (n=18)): 0 (0.0) n (%)
adverse events leading to study drug discontinuation [9]: none leading to study drug discontinuation
drug‐related changes in laboratory values [9]: no drug‐related changes in laboratory values
injection site reactions (including bruising), severity [9]: mild
platelet counts during the course of treatment [9]: stable
transient reduction in platelet count, single participant [9]: 120 000 /μL
serious adverse events ([9]; SC 0.04-0.075 mg/kg): no serious adverse events; also recorded: No SAEs were observed
bleeding events, number of patients ([9]; limited to the injection site): 3 patients
severity of bleeding events ([9]; modified Bleeding Academic Research Consortium type 1): mild
